Screening results deposited in PubChem by several laboratories.
TRAIL sens C8 = sensitizes caspase-8 expressing cells to TRAIL. NB7+C8 cells + TRAIL, ATPlite viability luminescence. inhibition (viability loss, TRAIL sensitization), % at 10 µM. 1% of 360,000 active. AID 624354;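 active = compounds causing at least 50% loss of cell viability in the single-dose screen, relative to plate controls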
PPC-1+TRAIL kill = kills PPC-1 cancer cells in the presence of TRAIL | cell killing (% activity), % at 4 µM or 5 µM | PPC-1 cells + TRAIL, ATPLite viability luminescence | AID 1443 | 0.41% of 220,000 active;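 active = cell killing above 50% in the first pass at 4 µM, then a duplicate retest at 5 µM averaging 50% or more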;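 note: plate controls were cells with TRAIL plus DMSO for no effect and medium-only wells lacking cells for full effect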
STAT3 act = increases IL-6 driven STAT3 reporter signal; 0.91% of 190,000 active; U3A cells, IL-6 STAT3-luciferase reporter, luminescence; 100% = signal with IL-6 EC80 alone; activation (% of control), % at 5.6 µM;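 active = activation above the screen-wide mean of compound activation plus 3 SD, cut at about 130% in these data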;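 note: 0% = background luminescence of wells with medium and substrate only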
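Material: STAT3-luciferase reporter U3A cells; Probe or stimulus: IL-6 (33 ng/mL); Incubation: compound pre-incubation 1 h before IL-6, then 6 h stimulation at 37 °C; Technique: luminescence from STAT3-driven luciferase reporter; Evaluation: % activation versus median of IL-6-stimulated wells; Controls: IL-6-only high control.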
STAT3 blocker = inhibitors of IL-6 induced STAT3 signaling | U3A cells, IL-6 STAT3-luciferase reporter, luminescence; host cell line lacks STAT1 | inhibition, % at 5.5 µM | 0.89% of 190,000 active | AID 862;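 active = inhibition above the mean inhibition across all screened compounds plus 3 SD, cut at about 44% in these data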;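 note: 0% = DMSO only wells and 100% = 100 µM nifuroxazide control wells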
STAT1 inh = STAT1 signaling inhibition | NIH 3T3 STAT1-luciferase reporter, IFN-gamma, luminescence | AID 920 | inhibition, % at 5.5 µM | 0.35% of 200,000 active;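 active = inhibition above a set limit, the mean inhibition across all tested compounds plus 3 SD, cut at about 34% in these data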;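 note: 0% = IFN-gamma with DMSO and 100% = IFN-gamma with 300 µM nifuroxazide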
* hit, by the source's call; nt = no result given. Sampled rows, rich in hits. Any-hit rate of the full collection: about 1.8%.

SMILES	TRAIL sens C8	PPC-1+TRAIL kill	STAT3 act	STAT3 blocker	STAT1 inh
CCN(CC)S(=O)(=O)c1cccc(NC(=O)Nc2cccc(C(F)(F)F)c2)c1	65.3*	5.6	89.8	18.8	-1.7
c1ccc(-c2csc(Nc3cccnc3)n2)cc1	-7.2	6.6	148.7*	-54.5	-41.4
Cc1cc(C)cc(NS(=O)(=O)c2ccc3[nH]cc(C(=O)NCc4ccco4)c(=O)c3c2)c1	83.8*	19.1	89.1	15.9	4.5
CCC1(c2ccccc2)NC(=O)N(CC(=O)NC2CCCCCC2)C1=O (stereo not given)	2.3	nt	nt	nt	nt
COc1ccc(Cc2noc(CN3CCCN(Cc4ccc(F)cc4)CC3)n2)cc1OC	5.1	nt	98.0	4.7	1.7
CCn1c2c(c(=N)c3c1CCC3)CCCC2	15.2	-8.0	nt	nt	nt
c1ccc2c(c1)ccc1[nH]c3c(c12)CCCC3	-1.7	nt	nt	nt	nt
Cc1ccc(Nc2nnc(SCC(=O)c3c(N)n(C4CC4)c(=O)[nH]c3=O)s2)cc1C	55.3*	nt	nt	nt	nt
Cc1cc(-c2nc3cc(F)ccc3s2)ccc1N	73.4*	nt	nt	nt	nt
COc1ccc(C(O)c2ncc(C(F)(F)F)cc2Cl)cc1 (stereo not given)	9.3	nt	nt	nt	nt
C/C(=N/NC(=O)c1cc2ccccc2cc1O)c1ccco1	55.3*	nt	nt	nt	nt
COc1cc(C(O)c2nc(-c3cccc(NC(C)=O)c3)cs2)ccc1F (stereo not given)	-1.8	nt	nt	nt	nt
COc1ccc(-c2nc3ccccn3c2CN2CCN(c3ccccc3F)CC2)cc1	18.1	4.1	98.1	11.1	1.6
CN(C)c1ncnc2c1nnn2C1OC(CO)C(O)C1O (stereo not given)	47.6	nt	nt	nt	nt
c1ccc2sc(-c3ccncc3)nc2c1	-2.0	7.8	nt	nt	nt
COc1cc(NC(=O)c2ccc(F)cc2)c(OC)cc1Cl	-20.4	18.8	120.6	-21.2	5.5
CCOC(=O)N1CCC(NC(=O)c2cc3c(-c4cccc(OC)c4)nn(C)c3s2)CC1	13.7	0.8	95.1	12.0	-9.5
O=C(NC1CCCC1)C1C(c2ccc(C(F)(F)F)cc2)=Nc2ccccc2N1C(=O)c1cccc(C(F)(F)F)c1 (stereo not given)	12.5	nt	nt	nt	nt
CSc1nnc(NC(=O)c2nc(S(=O)(=O)Cc3ccccc3)ncc2Cl)s1	81.6*	nt	nt	nt	nt
Cc1cccc(N2CCN(C(=S)Nc3ccc4nc(N5CCN(C)CC5)cc(C)c4c3)CC2)c1C	93.4*	nt	102.2	9.4	-3.0
COc1ccc(CN2C(=O)c3cccnc3C2=O)cc1S(=O)(=O)NC1CCCCC1C (stereo not given)	8.0	nt	nt	nt	nt
CC[C@]12c3[nH]c4cc(-c5ccco5)ccc4c3CCN1C(=O)[C@@H](CC(=O)NCCN1CCOCC1)C[C@@H]2C(=O)N1CCN(C(=O)C2CC2)CC1	6.1	nt	nt	nt	nt
O=C(NCc1ccccc1)C(c1ccc(C(F)(F)F)cc1)n1c(=O)c(-c2ccco2)nc2ccccc21 (stereo not given)	-17.2	nt	nt	nt	nt
CCOc1cccc(C(=O)Nc2ccc3[nH]ncc3c2)c1	61.7*	nt	nt	nt	nt
COc1ccc(NS(=O)(=O)c2ccc(N/N=C(\C)c3ccncc3)c([N+](=O)[O-])c2)cc1	30.8	54.5*	76.2	30.9	14.2
SMILES	TRAIL sens C8	PPC-1+TRAIL kill	STAT3 act	STAT3 blocker	STAT1 inh
COc1ccc(-c2cc3c(=O)n(CC(=O)NCCCN4CCN(Cc5ccccc5)CC4)ncn3n2)cc1	80.2*	nt	nt	nt	nt
CC(=O)Oc1ccc2c(=O)c(-c3nc4ccccc4s3)coc2c1	68.7*	36.6	72.2	38.9	-8.5
COc1ccccc1C(=O)NCCC(=O)N1CCN(c2cccc(C(F)(F)F)c2)CC1	-2.2	nt	nt	nt	nt
O=C(CS(=O)(=O)c1ccccc1)Nc1nc2ccccc2s1	10.7	28.5	133.3*	-30.7	-8.4
CCOC(=O)N1CCN(C(=O)COC(=O)c2ccccc2NCCO)CC1	-33.3	nt	nt	nt	nt
O=C(COc1ccc(Br)cc1)N1CCNC1=O	-12.3	nt	nt	nt	nt
COc1ccc(OCCN2C(=O)c3ccccc3C2=O)cc1	0.8	1.7	86.8	17.8	-30.3
CC(=O)N1CCN(Cc2nc3cc(Cl)ccc3c(=O)[nH]2)CC1	4.3	35.5	102.4	0.8	-6.0
CCC1(CC)NC(=O)N(CC(=O)OCc2nc3cc(C(=O)OC)ccc3c(=O)[nH]2)C1=O	-12.8	nt	nt	nt	nt
Oc1ccc(/C=N/NC(=S)Nc2cccnc2)c(O)c1	79.7*	27.7	90.2	13.9	12.6
N#CC(C#N)=Cc1ccc(NC(=O)c2ccc(Br)cc2)cc1	12.8	20.8	nt	nt	nt
CN(C)C(=O)N1CCN(c2nc(-c3ccccc3)cs2)CC1	58.3*	nt	nt	nt	nt
COc1ccc(-n2c(C)cc(C3=NNC(=NC4CC4)SC3)c2C)cc1	4.2	2.3	80.3	27.5	62.5*
CCOC(=O)c1sc(NC(C)=O)cc1C	-6.1	-20.2	96.3	3.6	-1.1
CN(C(=S)NC(=O)c1ccc(Cl)cc1)C1CCCCC1	50.1*	nt	nt	nt	nt
CN(C)c1ccc(N=Nc2nccs2)cc1	77.2*	nt	nt	nt	nt
COc1ccc(C)cc1NC(=O)NC1CCCCCCC1	12.7	nt	nt	nt	nt
Cc1ccc2nc(NC(=S)NC(=O)c3ccco3)sc2c1	81.8*	5.7	105.5	-9.6	-23.4
CCN(CC)c1ccc(NC(=S)NC(=O)c2ccco2)cc1	12.6	nt	100.1	2.1	-48.0
CCOc1cc(/C=N\NC(=O)c2ccc(NC(=O)C(C)(C)C)cc2)ccc1OC(=O)c1ccc(C)cc1	15.4	12.1	103.1	4.0	-2.1
COc1ccc(/C=N/NC(=S)Nc2ccccc2)cc1	-3.8	23.4	95.3	7.8	-38.0
Nc1c(-c2ccccc2)cnc2c(-c3ccccc3)cnn12	83.7*	nt	nt	nt	nt
CC1=NN(c2nc(-c3ccccc3)cs2)C(=O)C1N=Nc1ccccc1 (stereo not given)	-7.5	14.2	87.0	24.6	-15.3
Oc1cccc(/C=N/NC(=S)Nc2cccnc2)c1O	55.5*	27.1	89.5	12.4	10.2
CC(C)(C)c1ccc(C2CC2C(=O)N/N=C\c2ccc[nH]2)cc1 (stereo not given)	64.9*	9.0	41.5	71.0*	45.8*
SMILES	TRAIL sens C8	PPC-1+TRAIL kill	STAT3 act	STAT3 blocker	STAT1 inh
CC(=O)N(C)c1ccc(N=Cc2cc3c(cc2[N+](=O)[O-])OCO3)cc1	2.6	nt	nt	nt	nt
COc1ccc(C(=O)Nc2ccccc2C(=O)Nc2ccccc2C(=O)O)cc1	58.5*	nt	nt	nt	nt
O=C(N/N=C/c1cccnc1)c1ccc2c(c1)OCO2	49.9*	nt	nt	nt	nt
Cc1ccc(N(CCC#N)C(=O)CCl)cc1C	86.6*	3.1	78.2	24.2	24.5
Cc1ccccc1/C=C\c1nc2ccccc2c(=O)[nH]1	35.5	31.8	83.9	20.7	-21.8
Cc1csc(NC(=O)c2ccccc2)n1	27.1	nt	nt	nt	nt
